Reference: paper PMC7744356 (European journal of medicinal chemistry, 2020)
Entries after “also recorded” stand apart in the source; their conditions may differ.

Key:
Type in all cases: cell-based
N1303K-CFTR [1] = target: T1, N1303K-CFTR (Homo sapiens, UniProt P13569, N1303K); experiment: Co-potentiator activity in N1303K-CFTR expressing FRT cell model; conditions: for co-potentiator activity (in words) / VMAX: N1303K-CFTR expressing FRT cells; for VMAX: 20 = 100%; for fold more potent than 20: EC50 relative to 20
Outline: (§1)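 FRT cells stably expressing N1303K-CFTR, grown on permeable supports and corrected with 3 μM VX-661 for 18–24 h. Short-circuit current was recorded at 37 °C in HCO3-buffered solutions with a chloride gradient and the basolateral membrane permeabilized with 250 μg/ml amphotericin B. Additions: 20 μM forskolin, 5 μM VX-770, rising test compound concentrations, then 10 μM CFTRinh-172. EC50 and maximal response come from concentration-dependence data (n=3, mean ± S.E.M.), with potency relative to a reference co-potentiator.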

N1303K-CFTR [2] = target: T1, N1303K-CFTR; experiment: Short-circuit current in gene-edited 16HBE14o- cells expressing N1303K-CFTR
Outline: (§2)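 Gene-edited 16HBE14o- human bronchial epithelial cells carrying endogenous N1303K or I1234del CFTR were grown on permeable supports. The I1234del cells were corrected with 18 μM VX-661 plus 3 μM VX-445 for 18–24 h. Short-circuit current was measured at 37 °C in Hepes-buffered solutions with a chloride gradient. Additions: 20 μM forskolin, 5 μM VX-770, 10 μM test compound, then 10 μM CFTRinh-172. The CFTRinh-172-inhibitable ΔIsc is compared with the VX-770-alone response (mean ± S.E.M., n=3, unpaired t-test).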

R347P-CFTR = R347P-CFTR (Homo sapiens, UniProt P13569, R347P); experiment: Short-circuit current in FRT cells expressing R347P-CFTR; conditions: 20 μM 2i after 20 μM forskolin and 5 μM VX-770
Outline: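 Permeabilized FRT monolayers stably expressing R347P-CFTR were pre-corrected with 3 μM VX-661 for 18–24 h. Short-circuit current was measured at 37 °C in HCO3-buffered solutions under a chloride gradient, with the basolateral membrane opened using 250 μg/ml amphotericin B. Sequential additions: 20 μM forskolin, 5 μM VX-770, 20 μM test compound, then 10 μM CFTRinh-172.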

I1234del-CFTR = I1234del-CFTR (Homo sapiens, UniProt P13569, DEL1234-1239); experiment: Short-circuit current in gene-edited 16HBE14o- cells expressing I1234del-CFTR; conditions: 10 μM 2i
Outline: as §2

N1303K-CFTR [3] = target: T1, N1303K-CFTR; experiment: Short-circuit current in FRT cells expressing N1303K-CFTR; conditions: N1303K-CFTR EC50
Outline: as §1

**Q.** COc1ccc2[nH]c3c(c2c1)CCN[C@@]31CCN2Cc3ccccc3C[C@H]2C1 (racemic) [6b, (+/−)-(2R,11aS)-6’-methoxy-1,2’,3,3’,4,4’,6,9’,11,11a-decahydrospiro[pyrido[1,2-b]isoquinoline-2,1’-pyrido[3,4-b]indole]] was tested. Which “co-potentiator activity (in words)” value (N1303K-CFTR [1]) did it give?
**A.** Its value is “inactive”.

**Q.** For COc1ccc2[nH]c3c(c2c1)CCNC31CCN(Cc2cc(Cl)ccc2[N+](=O)[O-])CC1 [1c, 1-(5-Chloro-2-nitrobenzyl)-6’-methoxy-2’,3’,4’,9’-tetrahydrospiro[piperidine-4,1’-pyrido[3,4-b]indole]], which VMAX (N1303K-CFTR [1]) is on record?
**A.** The VMAX was “improved Vmax”.

**Q.** With COc1ccc2[nH]c3c(c2c1)CCNC31CCN(Cc2ccc(Cl)cc2Cl)CC1 [1d, 1-(2,4-Dichlorobenzyl)-6’-methoxy-2’,3’,4’,9’-tetrahydrospiro[piperidine-4,1’-pyrido[3,4-b]indole]] as the compound, how does the “co-potentiator activity (in words)” value (N1303K-CFTR [1]) read?
**A.** The value was “decreased activity”.

**Q.** With COc1ccc2[nH]c3c(c2c1)CCNC31CCN(Cc2cc(F)cc(Cl)c2)CC1 [1e, 1-(3-Chloro-5-fluorobenzyl)-6’-methoxy-2’,3’,4’,9’-tetrahydrospiro[piperidine-4,1’-pyrido[3,4-b]indole]] as the compound, how does the “co-potentiator activity (in words)” value (N1303K-CFTR [1]) read?
**A.** The value was “decreased activity”.

**Q.** COc1ccc2[nH]c3c(c2c1)CCNC31CCN(Cc2ccc(F)c(Cl)c2F)CC1 [1j, 1-(3-Chloro-2,4-difluorobenzyl)-6’-methoxy-2’,3’,4’,9’-tetrahydrospiro[piperidine-4,1’-pyrido[3,4-b]indole]] was tested. Which VMAX (N1303K-CFTR [1]) did it give?
**A.** The VMAX was “improved Vmax”.

**Q.** For COc1ccc2[nH]c3c(c2c1)CCNC31CCN(Cc2ccc(F)cc2F)CC1 [2a, 1-(2,4-Difluorobenzyl)-6’-methoxy-2’,3’,4’,9’-tetrahydrospiro[piperidine-4,1’-pyrido[3,4-b]indole]], which “co-potentiator activity (in words)” value (N1303K-CFTR [1]) is on record?
**A.** Its value is “active”.

**Q.** With COc1ccc2[nH]c3c(c2c1)CCNC31CCN(Cc2cc(F)cc(F)c2)CC1 [2c, 1-(3,5-Difluorobenzyl)-6’-methoxy-2’,3’,4’,9’-tetrahydrospiro[piperidine-4,1’-pyrido[3,4-b]indole]] as the compound, how does the “co-potentiator activity (in words)” value (N1303K-CFTR [1]) read?
**A.** The value was “active”.

**Q.** With COc1ccc2[nH]c3c(c2c1)CCNC31CCN(Cc2c(F)c(F)c(F)c(F)c2F)CC1 [2e, 6’-Methoxy-1-((perfluorophenyl)methyl)-2’,3’,4’,9’-tetrahydrospiro[piperidine-4,1’-pyrido[3,4-b]indole]] as the compound, how does the “co-potentiator activity (in words)” value (N1303K-CFTR [1]) read?
**A.** Its value is “active”.

**Q.** COc1ccc2[nH]c3c(c2c1)CCNC31CCN(Cc2cc(F)c(F)cc2F)CC1 [2i, 6’-Methoxy-1-(2,4,5-trifluorobenzyl)-2’,3’,4’,9’-tetrahydrospiro[piperidine-4,1’-pyrido[3,4-b]indole]] was tested. Which “fold greater response than VX-770 alone” value (N1303K-CFTR [2]; 10 μM 2i) did it give?
**A.** Its value is “approximately 6 fold”.

**Q.** And the “CFTRinh-172-inhibitable short-circuit current response” value (N1303K-CFTR [2]; 10 μM 2i after 20 μM forskolin and 5 μM VX-770, mean ± S.E.M., n=3)?
**A.** Its value is 16.1 ± 0.4 μA/cm^2.

**Q.** What about the “activation of R347P-CFTR (in words)” value (R347P-CFTR) of the same compound?
**A.** The value was “not activated”.

**Q.** And the “fold greater response than VX-770 alone” value (I1234del-CFTR)?
**A.** The value was roughly 2 fold.

**Q.** And the “co-potentiator activity (in words)” value (N1303K-CFTR [1])?
**A.** The value was “most potent”.

**Q.** What about the “fold improvement in potency over the original compound (20)” value (N1303K-CFTR [3]) of the same compound?
**A.** The value was ~ 17 fold.

**Q.** COc1ccc2[nH]c3c(c2c1)CCNC31CCNCC1 [3a, 6’-Methoxy-2’,3’,4’,9’-tetrahydrospiro[piperidine-4,1’-pyrido[3,4-b]indole]] was tested. Which “co-potentiator activity (in words)” value (N1303K-CFTR [1]) did it give?
**A.** The value was “inactive”.

**Q.** For COc1ccc2[nH]c3c(c2c1)CCNC31CCN(CCc2ccccc2)CC1 [3c, 6’-Methoxy-1-phenethyl-2’,3’,4’,9’-tetrahydrospiro[piperidine-4,1’-pyrido[3,4-b]indole]], which “co-potentiator activity (in words)” value (N1303K-CFTR [1]) is on record?
**A.** The value was “greatly reduced activity; also recorded: inactive”.

**Q.** With COc1ccc2[nH]c3c(c2c1)CCNC31CCN(CCCc2ccccc2)CC1 [3d, 6’-Methoxy-1-(3-phenylpropyl)-2’,3’,4’,9’-tetrahydrospiro[piperidine-4,1’-pyrido[3,4-b]indole]] as the compound, how does the “co-potentiator activity (in words)” value (N1303K-CFTR [1]) read?
**A.** Its value is “greatly reduced activity; also recorded: inactive”.

**Q.** With COc1ccc2[nH]c3c(c2c1)CCNC31CCN(Cc2ccco2)CC1 [3e, 1-(Furan-2-ylmethyl)-6’-methoxy-2’,3’,4’,9’-tetrahydrospiro[piperidine-4,1’-pyrido[3,4-b]indole]] as the compound, how does the “co-potentiator activity (in words)” value (N1303K-CFTR [1]) read?
**A.** Its value is “active, but less potent”.

**Q.** Which Emax (N1303K-CFTR [1]; FRT, read-out: VMAX) does the source give for COc1ccc2[nH]c3c(c2c1)CCNC31CCN(Cc2ccccn2)CC1 [3f, 6’-Methoxy-1-(pyridin-2-ylmethyl)-2’,3’,4’,9’-tetrahydrospiro[piperidine-4,1’-pyrido[3,4-b]indole]] here?
**A.** The Emax was 107%.

**Q.** What about the “co-potentiator activity (in words)” value (N1303K-CFTR [1]) of the same compound?
**A.** Its value is “active, but less potent”.

**Q.** Which “co-potentiator activity (in words)” value (N1303K-CFTR [1]) does the source give for COc1ccc2[nH]c3c(c2c1)CCNC31CCN(Cc2cccnc2)CC1 [3g, 6’-Methoxy-1-(pyridin-3-ylmethyl)-2’,3’,4’,9’-tetrahydrospiro[piperidine-4,1’-pyrido[3,4-b]indole]] here?
**A.** Its value is “active, but less potent”.

**Q.** For COc1ccc2[nH]c3c(c2c1)CCNC31CCCN(Cc2ccc(F)cc2F)CC1 (stereo not drawn) [4a, 1-(2,4-Difluorobenzyl)-6’-methoxy-2’,3’,4’,9’-tetrahydrospiro[azepane-4,1’-pyrido[3,4-b]indole]], which “co-potentiator activity (in words)” value (N1303K-CFTR [1]) is on record?
**A.** Its value is “inactive”.

**Q.** COc1ccc2[nH]c3c(c2c1)CCNC31CCN(Cc2ccc(F)cc2F)C1 (stereo not drawn) [4b, 1’-(2,4-Difluorobenzyl)-6-methoxy-2,3,4,9-tetrahydrospiro[pyrido[3,4-b]indole-1,3’-pyrrolidine]] was tested. Which “co-potentiator activity (in words)” value (N1303K-CFTR [1]) did it give?
**A.** Its value is “inactive; also recorded: abolished activity”.

**Q.** With COc1ccc2[nH]c3c(c2c1)CCNC31CCCN(Cc2ccc(F)cc2F)C1 (stereo not drawn) [4c, 1-(2,4-Difluorobenzyl)-6’-methoxy-2’,3’,4’,9’-tetrahydrospiro[piperidine-3,1’-pyrido[3,4-b]indole]] as the compound, how does the “co-potentiator activity (in words)” value (N1303K-CFTR [1]) read?
**A.** Its value is “inactive; also recorded: abolished activity”.

**Q.** How did the “co-potentiator activity (in words)” value (N1303K-CFTR [1]) turn out when COc1ccc2[nH]cc(CCNC3CCN(Cc4ccccc4)CC3)c2c1 [4d, 1-Benzyl-N-(2-(5-methoxy-1H-indol-3-yl)ethyl)piperidin-4-amine] was run?
**A.** Its value is “abolished activity”.

**Q.** With Fc1ccc(CN2CCC3(CC2)NCCc2c3[nH]c3ccc(Cl)cc23)c(F)c1 [5c, 6’-Chloro-1-(2,4-difluorobenzyl)-2’,3’,4’,9’-tetrahydrospiro[piperidine-4,1’-pyrido[3,4-b]indole]] as the compound, how does the “fold more potent than 20” value (N1303K-CFTR [1]) read?
**A.** The value was “approximately 4 fold”.

**Q.** And the “co-potentiator activity (in words)” value (N1303K-CFTR [1])?
**A.** Its value is “tolerated”.

**Q.** Which results are given for COc1ccc2c3c([nH]c2c1)C1(CCN(Cc2ccc(F)cc2F)CC1)NCC3 [5d, 1-(2,4-Difluorobenzyl)-7’-methoxy-2’,3’,4’,9’-tetrahydrospiro[piperidine-4,1’-pyrido[3,4-b]indole]]?
**A.** fold more potent than 20 (N1303K-CFTR [1]): approximately 4 fold; co-potentiator activity (in words) (N1303K-CFTR [1]): decreased activity

**Q.** COc1ccc2c(c1)c1c(n2C)C2(CCN(Cc3ccc(F)cc3F)CC2)NCC1 [5e, 1-(2,4-Difluorobenzyl)-6’-methoxy-9’-methyl-2’,3’,4’,9’-tetrahydrospiro[piperidine-4,1’-pyrido[3,4-b]indole]] was tested. Which “co-potentiator activity (in words)” value (N1303K-CFTR [1]) did it give?
**A.** Its value is “inactive; also recorded: inactivity”.
